For test [1], the target named is Tubulin. Description: Inhibition of tubulin polymerization. It is filed as protein-complex assay, Homo sapiens. Put shortly:
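Tubulin polymerization kit used; components added to wells at 0 °C with 340 nm baselines, then assembly followed at 0 °C and 37 °C and measured turbidimetrically. Compounds tested at 0, 3, 10 and 30 µM; IC50 calculated from the polymerization data.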

The subject of test [2] is Huh-7. Description: Antiproliferative activity against human Huh7 cells after 48 hrs. It counts as functional, cell-based. Conditions: Huh-7, 48 h. Put shortly: (§1)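 Cells kept in DMEM with 10% FBS/glutamine/antibiotics, 37 °C, 5% CO2; 2 × 10⁴ cells seeded, after 24 h exposed to compounds (0.01–100 µM) for 48 h. Part of the supernatant was removed, CellTiter 96 Aqueous reagent added, 2 h further incubation at 37 °C, absorbance at 490 nm read; IC50 derived. Huh7 is a hepatoma line, 293T renal epithelial.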

In test [3] the test system is HEK-293T. The test can be described thus: Antiproliferative activity against human 293T cells after 48 hrs. It is filed as functional, cell-based. Put shortly:
as §1

The test system of test [4] is SNU-398. The test can be described thus: Cell cycle arrest in SNU398 cells by accumulation at G2/M phase at 50 nM. It counts as functional, Homo sapiens. Put shortly:
(§2)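 SNU-398 hepatoma cells (5 × 10⁵) seeded, grown 24 h, then 48 h with compound or carrier alone. Harvested, PBS-washed twice, stained with a cell cycle analysis kit, analysed by flow cytometry; cell cycle phase percentages estimated, G2/M fraction reported.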

Test [5] has as its system SNU-398. Description: Cell cycle arrest in SNU398 cells by accumulation at G2/M phase at 5000 nM. It is filed as functional, Homo sapiens. Put shortly:
as §2

In test [6] the test system is SNU-398. The test can be described thus: Cell cycle arrest in SNU398 cells by accumulation at G2/M phase at 500 nM. It counts as functional, Homo sapiens. A digest of the protocol:
as §2

The IC50 is the midpoint of a concentration-inhibition curve. Read a high IC50 as weaker potency in that assay.

Consider `O=C(/C=C/c1ccccn1)c1ccccc1` [WR-190433], for which the values for the IC50 in test [1], in test [2] and in test [3] were above 30 µM, 14.3 µM and 13.8 µM, respectively.

As for `O=C(/C=C/c1ccccn1)c1ccc(NC(=O)c2ccco2)cc1`, the results for the Activity in test [4], in test [5] and in test [6] were 36.3%, 46.6% and 36.3%, respectively. The IC50 worked out at 9.9 µM in test [2] and 9.8 µM in test [3].

As to `O=C(/C=C/c1cccc2ccccc12)c1ccc(NC(=O)c2cccs2)cc1`, the IC50 in test [2] and in test [3] was above 100 µM each time.

With `CC(=O)Nc1ccc(C(=O)/C=C/c2ccccn2)cc1`, the Activity was found to be 37.7% in test [4], 43.3% in test [5] and 37.1% in test [6]. Besides, the results for the IC50 in test [1], in test [2] and in test [3] were 15.7 µM, 9.6 µM and 13.7 µM, respectively.

For `CN(C)CC(=O)Nc1ccc(C(=O)/C=C/c2ccccn2)cc1`, the Activity in test [4] is 31.9%; in test [5], 43%; in test [6], 32.7%. Besides, the 50% inhibitory concentration (IC50) was 19.8 µM in test [1], 8.4 µM in test [2] and 8.2 µM in test [3].

Turning to `CCOc1ccc(C(C)(C)C(=O)Nc2ccc(C(=O)/C=C/c3ccccn3)cc2)cc1`, the half-inhibitory concentration (IC50) in test [2] and in test [3] was above 100 µM throughout.

The record behind these values is ChEMBL document CHEMBL1137260, “Design and biological evaluation of novel tubulin inhibitors as antimitotic agents using a pharmacophore binding model with tubulin” (J Med Chem, 2006).
